Experimental data published in ChEMBL document CHEMBL3734652, “Pyrrolo[3,4-c]pyridine-1,3(2H)-diones: A Novel Antimycobacterial Class Targeting Mycobacterial Respiration” (J Med Chem, 2015).
Values after ≈ are worked out from the molar mass of the structure shown.

Experiments:
[1] = system: Mycobacterium tuberculosis; experiment: Antimicrobial activity against Mycobacterium tuberculosis deltacydKO/A317T mutant under GAST/Fe medium assessed as growth inhibition after 14 days by alamar blue assay; format: functional
How it was run: (§1)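 Broth microdilution in GAST/Fe medium against fully virulent Mtb H37RvMa or its derived strains (cytochrome bd oxidase deletion ΔcydKO; qcrB Ala317Thr point mutant). Plates were incubated 14 days, growth was read by Alamar Blue, and MIC90 was taken as the potency value.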

[2] = system: Mycobacterium tuberculosis; experiment: Antimicrobial activity against Mycobacterium tuberculosis deltacydKO mutant under GAST/Fe medium assessed as growth inhibition after 14 days by alamar blue assay; format: functional; how it was run: as §1

Compound	MIC90 [1] [µM]	MIC90 [2] [µM]
Cc1nc(C(=O)OC2CC2)c(N)c2c1C(=O)N(Cc1ccccc1)C2=O	>10	0.039 (≈ 0.0137 µg/mL)
CCOC(=O)c1nc(C)c2c(c1N)C(=O)N(Cc1ccccc1)C2=O	>10	0.019 (≈ 0.00645 µg/mL)
CCOC(=O)c1nc(C)c2c(c1N)C(=O)N(Cc1ccccc1)C2O (configuration not stated)	>10	0.019 (≈ 0.00649 µg/mL)
Cc1noc(-c2nc(C)c3c(c2N)C(=O)N(Cc2cccc(Cl)c2)C3=O)n1	>10	<0.019
Cc1noc(-c2nc(C)c3c(c2N)C(=O)N(Cc2cccc(OC(F)(F)F)c2)C3=O)n1	>10	<0.019
COc1cccc(CN2C(=O)c3c(C)nc(-c4nc(C)no4)c(N)c3C2=O)c1	>10	0.039 (≈ 0.0148 µg/mL)
